# Screening results (PubChem)
# Rows were chosen to be rich in hits. Some 3.7% of all compounds tested hit in one or more screens of this group.
# KCNQ1 block: blocks the human KCNQ1 potassium channel; CHO-K1 KCNQ1, FluxOR thallium flux fluorescence; active compounds read high; B-score at 10 µM; hit rate 1.3% among 310,000; AID 2642;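 active = compounds whose thallium flux B-score, printed positive for inhibition, exceeds three library SD while starting fluorescence stays within three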;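 note: channel opened by potassium depolarization with thallium stimulus after 20 min compound exposure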
# KCNK9 block: inhibitors of human KCNK9 two-pore domain potassium channel. Q9NPC2. HEK293 KCNK9, FluxOR thallium flux fluorescence; active compounds read low. B-score at 10 µM. hit rate 1.2% among 310,000;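 active = ratio B-score over 3 SD below the library mean, with starting fluorescence within 5 SD of its mean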;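 note: negative B-score means less thallium flux so channel inhibition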
# Target sequence (Q9NPC2 whole entry, looked up, the tested form may be a part): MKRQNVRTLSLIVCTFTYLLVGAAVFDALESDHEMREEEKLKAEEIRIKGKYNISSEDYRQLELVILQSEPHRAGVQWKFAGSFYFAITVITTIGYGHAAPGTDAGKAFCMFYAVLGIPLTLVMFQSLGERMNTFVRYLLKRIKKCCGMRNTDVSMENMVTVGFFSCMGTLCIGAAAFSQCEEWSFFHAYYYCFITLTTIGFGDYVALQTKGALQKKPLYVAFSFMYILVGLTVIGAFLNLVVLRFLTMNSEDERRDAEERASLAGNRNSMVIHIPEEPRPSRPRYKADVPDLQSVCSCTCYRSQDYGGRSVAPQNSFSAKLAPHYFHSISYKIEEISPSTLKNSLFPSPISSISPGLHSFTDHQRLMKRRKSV
# KCNQ1 pot: human KCNQ1 channel potentiation or activation; P51787; CHO-K1 KCNQ1, thallium flux FluxOR fluorescence; active compounds read high; B-score at 10 µM; hit rate 0.35% among 310,000; AID 2648;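 active = fluorescence ratio B-score, a plate-corrected score, at least three library SD, with initial intensity B-score within 5 SD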
#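 Assay system: CHO-K1 cells stably expressing KCNQ1; Medium: assay buffer with matched DMSO; Also added: K+/Tl+ depolarizing stimulus; Dosing: single dose; Timing: dye 90 min, compound 20 min, room temperature; Measured by: kinetic FluxOR thallium fluorescence, 10-s 1-Hz baseline, 110-s post-stimulus read; Read-out: peak-minus-minimum fluorescence over initial fluorescence, negative-control normalized, B-scored.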
# Kir21 inh: blocks the mouse Kir2.1 inward-rectifier potassium channel. hit rate 0.85% among 310,000. HEK293-Kir2.1, FluxOR thallium flux fluorescence; active compounds read low. B-score at 10 µM;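 active = fluorescence ratio B-score at or below minus 3 SD of library scores, with starting-brightness B-score within 2 SD, cut at about -4.2 in these data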;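 note: channel flux triggered by added potassium and thallium sulfate stimulus; B-score of peak minus minimum fluorescence over baseline after thallium stimulus; more negative B-score means stronger Kir2.1 block with less thallium influx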
# hERG protect: compounds protecting human hERG from proarrhythmic drug block; hit rate 0.51% among 310,000; Q12809; AID 1511; activation (rescue from dofetilide block), less the hit threshold, % at 10 µM; CHO-hERG, FluxOR thallium flux, dofetilide IC70 present;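 active = activation above the mean of controls blocked by dofetilide plus 5 SD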;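 note: thallium influx through hERG after potassium depolarization seen as dye fluorescence rise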
# KCNK3 block: human KCNK3 channel inhibition, primary screen; CHO-KCNK3 thallium flux, FluxOR fluorescence; active compounds read low; O14649; B-score at 10 µM; hit rate 0.84% among 340,000;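 active = B-score under library mean minus 4 SD, starting fluorescence ratio at most library mean plus 5 SD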;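 note: more negative B-score means stronger inhibition of thallium flux through KCNK3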
# KCNK9 block conf: confirmation of human KCNK9 potassium channel inhibitors. inhibition, % at 10 µM. hit rate 43% among 4,900. AID 492992. shares compounds with KCNK9 block. HEK293 KCNK9 cells, FluxOR thallium flux fluorescence;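 active = thallium signal inhibited by more than 5 SD of the compound-free buffer control wells, on both duplicate plates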;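 note: 0% = assay buffer control wells without compound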
# Kir2-1 spec: mouse Kir2.1 off-target activity of KCNK9 modulators; Kir2.1 cells, FluxOR thallium flux fluorescence; inhibition, % at 10 µM; hit rate 4% among 4,900; shares compounds with KCNK9 block;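 active = thallium signal drop more than 5 SD beyond the mean of the no-compound control wells, seen in both duplicate plates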;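 note: signal is fluorescence rise after thallium addition divided by baseline fluorescence; plate controls were assay buffer only for no effect and full block by chlorpromazine control for full effect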
# HEK293 Tl ctr: second check of KCNK9 modulator effects in non-induced HEK293 cells; inhibition, % at 10 µM; FluxOR thallium flux; hit rate 40% among 4,900; AID 492997; shares compounds with KCNK9 block;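 active = thallium signal drop beyond 5 SD of the untreated control mean, on both duplicate plates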;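 note: plate controls were buffer only IC0 wells for no effect and SID17386958 at its maximal inhibitory level for full effect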
# Starred values were filed as active, the others as inactive; i = inactive; · = no result given.
SMILES,KCNQ1 block,KCNK9 block,KCNQ1 pot,Kir21 inh,hERG protect,KCNK3 block,KCNK9 block conf,Kir2-1 spec,HEK293 Tl ctr
Cc1c(C(=O)NN2CCOCC2)oc2c1ccc1ccccc12,i,i,i,1.5,-7.1,i,·,·,·
COC(=O)C(Cc1ccc(OC(=O)c2ccc(Cl)cc2)cc1)N1Cc2ccccc2C1=O (stereo unspecified),i,i,i,0.01,-18.8,i,·,·,·
COCCOC(=O)c1c(NC(=O)COC(=O)c2ccc(C)o2)sc(C(N)=O)c1C,·,·,·,·,·,i,·,·,·
O/N=C/Cc1[nH]c2ccccc2c1-c1ccccc1,i,-9.06*,i,0.34,-6.0,i,47.0%*,i,i
CCCN(CCC)c1ccc(CC(=O)NC(C)Cc2ccccc2)cc1 (stereo unspecified),i,i,i,-1.61,-5.7,i,i,i,i
COc1ccc(CNC(=O)c2csc(Cc3ccccc3)n2)cc1,i,i,i,-4.19,-8.6,i,·,·,·
Cc1ccc(SCC(=O)Nc2cc([N+](=O)[O-])ccc2O)cc1,i,i,i,0.37,-4.0,i,·,·,·
CC(Oc1ccc(Br)cc1)C(=O)NNC(=O)CCN1CCN(c2ccccc2)CC1 (stereo unspecified),i,i,i,-0.05,-14.8,i,·,·,·
COc1cc(CNC2CCCC2)cc(OC)c1OC,i,i,i,2.08,1.4,i,·,·,·
Cc1oc2c(cc(NS(=O)(=O)c3ccc(F)cc3)c3ccccc32)c1C(=O)O,i,i,i,-0.18,-4.5,i,·,·,·
CC(C)C(=O)Nc1ccc(C(=O)c2ccccc2)cc1,i,i,i,0.08,-9.8,i,·,·,·
Cn1cc(CN2CCCC(C(=O)c3cc(F)ccc3F)C2)c2ccccc21 (stereo unspecified),i,i,i,0,-12.3,i,i,i,i
CCCC(=O)Nc1ccc(C(=O)NNC(=S)NC(=O)c2ccc(Br)o2)cc1,i,i,i,-0.79,-11.8,i,·,·,·
COc1ccc(-c2cc(CNC(=O)CN(C)Cc3ccccc3)on2)cc1,i,i,i,-0.34,-6.9,i,·,·,·
CSc1nnc(Cc2sc(-c3ccccc3)nc2-c2ccccc2)o1,i,-8.1*,i,0.11,-7.6,i,i,i,25.0%*
Cc1ccccc1C1CC(=O)c2ccccc2C1C (stereo unspecified),·,·,·,·,·,i,·,·,·
CC(=O)C1=C(S(=O)(=O)c2ccc(C)cc2)CS(=O)(=O)C1,i,i,i,-3.37,-7.4,i,·,·,·
CCOC(=O)C(CCCCOc1cccc(CC)c1)C(=O)OCC,i,i,i,-2.34,-12.9,i,·,·,·
CN(CC(=O)NCc1ccc(F)cc1)S(=O)(=O)c1ccc(Br)s1,i,i,i,-0.14,-13.9,i,·,·,·
COc1cc(C(=O)NCCCN2CCCC2=O)cc(Br)c1OCc1ccccc1,·,·,·,·,·,i,·,·,·
COc1ccc(CN2C(=O)C(Cc3ccccc3)Nc3ncnc(N4CCCCC4)c32)cc1 (stereo unspecified),i,-13*,i,0.04,-8.7,i,54.5%*,i,27.0%*
COc1ccccc1NC(=O)C12CC3CC(C1)CC(c1ccc(C)cc1)(C3)C2,i,i,i,-0.64,-12.0,i,i,i,i
CCOC(=O)CC1=C(C(=O)OCC)C(c2cccnc2)C(C#N)=C(N)O1 (stereo unspecified),i,i,i,0.04,-11.7,i,·,·,·
CCCn1nnnc1COc1ccc(C(N)=O)cc1,i,i,i,-0.01,-8.3,i,·,·,·
COc1ccc(OCC(=O)N(Cc2ccco2)C2CCS(=O)(=O)C2)cc1 (stereo unspecified),i,i,i,0,-4.1,i,·,·,·
SMILES,KCNQ1 block,KCNK9 block,KCNQ1 pot,Kir21 inh,hERG protect,KCNK3 block,KCNK9 block conf,Kir2-1 spec,HEK293 Tl ctr
CCC(=O)NNc1ncnc2c1cnn2-c1ccccc1,i,i,i,-0.45,-2.2,i,·,·,·
COc1cccc(CNC(=O)C23CN(Cc4ccccc4)CC2C(c2ccc([N+](=O)[O-])cc2)=NO3)c1 (stereo unspecified),i,i,i,2.07,-5.2,i,i,i,i
COc1ccc(NC2CCCN(C(=O)CCc3cccc(Cl)c3)C2)cc1 (stereo unspecified),i,i,i,-4.21*,-12.9,i,i,i,i
CCN1C(=O)C(CC(=O)Nc2c(C)cccc2C)Nc2cc(S(=O)(=O)N(C)C)ccc21 (stereo unspecified),i,i,i,0.6,-11.3,i,·,·,·
CCOc1ccc(CCNC(=O)CSCc2ccc(C)cc2)cc1OCC,i,i,i,-6.01*,-4.5,i,i,i,i
Fc1ccc(C(c2nnnn2Cc2ccccc2)N2CCSCC2)cc1 (stereo unspecified),i,i,i,-0.33,-3.6,i,·,·,·
O=C(N/N=C\c1ccc(F)cc1)c1ccc(Cn2cc(Br)c([N+](=O)[O-])n2)o1,i,-11.7*,i,0.49,-20.1,i,50.5%*,i,i
CCc1nc(N=C(N)N)nc2ccccc12,i,i,i,-0.02,-1.9,·,·,·,·
Cc1ccc(-c2noc(CSc3nnc(Cc4ccccc4)n3-c3ccc(Cl)cc3)n2)cc1,i,i,i,-1.27,-9.9,i,i,i,31.0%*
O=C(Nc1csnn1)c1csnn1,i,i,i,-0.27,-8.1,i,·,·,·
CCc1ccc(-c2nc(CSCC(=O)N3CCN(c4ccccn4)CC3)c(C)o2)cc1,i,i,i,-1.37,-33.0,i,·,·,·
CCCCOC(=O)Nc1ccccc1C(N)=O,i,i,i,-0.33,-10.3,i,·,·,·
